Experimental data from ChEMBL document CHEMBL1147102, “rpoN gene of Pseudomonas aeruginosa alters its susceptibility to quinolones and carbapenems” (2007).
Values after ≈ are worked out from the molar mass of the structure shown.

Experiments:
Assay type in all cases: functional
[1] = test system: Pseudomonas aeruginosa; assay: Antimicrobial activity against Pseudomonas aeruginosa PAO1 with rpoN mutation after 24 hrs; conditions: PAO1, 24 h
How it was run: (§1)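 Broth microdilution in LB broth, inoculum 1 × 10⁶ cells/ml. MIC read after 24 h at 37°C as the lowest concentration giving complete growth inhibition by unaided eye. For MBC, 10 μl from each well without visible growth was plated on LB agar and incubated 24 h at 37°C.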

[2] = test system: Pseudomonas aeruginosa; assay: Antimicrobial activity against Pseudomonas aeruginosa PAO1 with pvdS mutation after 24 hrs; conditions: PAO1, 24 h; how it was run: as §1
[3] = test system: Pseudomonas aeruginosa; assay: Antimicrobial activity against wild type Pseudomonas aeruginosa PAO1 after 24 hrs; conditions: PAO1, 24 h; how it was run: as §1
[4] = test system: Pseudomonas aeruginosa; assay: Increase in vqsR gene expression in Pseudomonas aeruginosa PAO1 with rpoN mutation at 8 ug/ml relative to wild type
How it was run: (§2)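 Overnight LB cultures were washed and resuspended in fresh LB with ofloxacin 8 μg/ml. Sampling was at 0, 1, 3 and 5 h, with RNA stabilized immediately. DNase-treated total RNA (~650 ng) was reverse transcribed. qRT-PCR was quantified against external plasmid standard curves and normalized to the rpsL reference gene. Triplicate reactions.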

[5] = test system: Pseudomonas aeruginosa; assay: Increase in pvdS gene expression in Pseudomonas aeruginosa PAO1 with rpoN mutation at 8 ug/ml after 3 hrs relative to wild type; how it was run: as §2
[6] = test system: Pseudomonas aeruginosa; assay: Increase in GFP tagged vqsR protein expression in Pseudomonas aeruginosa PAO1 with rpoN mutation at 8 ug/ml by flow cytometry relative to wild type
How it was run: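 Strains carried a plasmid GFP reporter driven by the vqsR promoter. Cells were grown in LB broth with carbenicillin 400 μg/ml. Stationary-phase (overnight) cultures were washed, resuspended in fresh LB and given ofloxacin 8 μg/ml. Samples were taken over 0–5 h, washed and resuspended in PBS. Mean fluorescence intensity came from 20,000 events, corrected for background (PAO1 without gfp). Three experiments.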

SMILES | MBC [1] [µg/mL] | MIC [1] [µg/mL] | MBC [2] [µg/mL] | MIC [2] [µg/mL] | MBC [3] [µg/mL] | MIC [3] [µg/mL] | Fold change [4] | Fold change [5] | Fold change [6]
C[C@@H](O)[C@H]1C(=O)N2C(C(=O)O)=C(SCCNC=N)C[C@H]12 [IMIPENEM ANHYDROUS] | 16 (≈ 53.4 µM) | 1 (≈ 3.34 µM) | 4 (≈ 13.4 µM) | 1 (≈ 3.34 µM) | 1 (≈ 3.34 µM) | 1 (≈ 3.34 µM) |  |  | 
CC1COc2c(N3CCN(C)CC3)c(F)cc3c(=O)c(C(=O)O)cn1c23 (configuration not stated) [OFLOXACIN] | 2 (≈ 5.53 µM) | 1 (≈ 2.77 µM) | 2 (≈ 5.53 µM) | 1 (≈ 2.77 µM) | 1 (≈ 2.77 µM) | 1 (≈ 2.77 µM) | 2.5 | 30 | 8
C[C@@H](O)[C@H]1C(=O)N2C(C(=O)[O-])=C(SC3Cn4cnc[n+]4C3)[C@H](C)[C@H]12 (some centres not stated) [BIAPENEM] | 16 (≈ 45.7 µM) | 0.5 (≈ 1.43 µM) | 1 (≈ 2.85 µM) | 0.5 (≈ 1.43 µM) | 2 (≈ 5.71 µM) | 0.5 (≈ 1.43 µM) |  |  | 
O=C(O)c1cn(C2CC2)c2cc(N3CCNCC3)c(F)cc2c1=O [CIPROFLOXACIN] | 2 (≈ 6.04 µM) | 0.25 (≈ 0.754 µM) | 0.25 (≈ 0.754 µM) | 0.125 (≈ 0.377 µM) | 0.5 (≈ 1.51 µM) | 0.125 (≈ 0.377 µM) |  |  | 
